Measured values from ChEMBL document CHEMBL3779799, “Antifibrotic and anticancer action of 5-ene amino/iminothiazolidinones” (Eur J Med Chem, 2016).

Columns and labels:
HFL1 [1] = assay: Antifibrotic activity in HFL1 cells assessed as inhibition of cell viability after 48 hrs by sulforhodamine B assay; format: functional, cell-based; settings: Homo sapiens, HFL1, 48 h
In short: (§1)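 HFL-1 human fetal lung fibroblasts (DMEM, 10% FCS, passages 14–18) seeded at 8000 cells/well, attached overnight, then exposed to a range of concentrations for 48 h in triplicate. Cells were fixed with TCA and stained with 0.4% SRB, bound dye was solubilized in Tris, and OD was read at 570 nm relative to control.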

[2] = Cytotoxicity against human MOLT4 cells assessed as cell growth at 10^-5 M after 48 hrs by sulforhodamine B assay relative to control; format: functional; settings: MOLT-4, 48 h, read-out: Activity
In short: (§2)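 NCI ~60 human tumor cell line one-dose screen covering nine cancer types. Cells were preincubated 24–48 h, then exposed to compound at 10^-5 M for 48 h. SRB protein staining was the endpoint, and growth percent was calculated versus untreated control cells.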

NCI-H522 = assay: Cytotoxicity against human NCI-H522 cells assessed as cell growth at 10^-5 M after 48 hrs by sulforhodamine B assay relative to control; format: functional; settings: NCI-H522, 48 h, read-out: Activity; in short: as §2
[3] = Cytotoxicity against human UO31 cells assessed as cell growth at 10^-5 M after 48 hrs by sulforhodamine B assay relative to control; format: functional; settings: UO-31, 48 h, read-out: Activity; in short: as §2
[4] = Cytotoxicity against human RPMI8226 cells assessed as cell growth at 10^-5 M after 48 hrs by sulforhodamine B assay relative to control; format: functional; settings: RPMI-8226, 48 h, read-out: Activity; in short: as §2
[5] = Antioxidant activity assessed as inhibition of superoxide anion generation measured for 3 mins by nitro blue tetrazolium assay; format: physicochemical
In short: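 Cell-free superoxide generated by xanthine (1 mM) and xanthine oxidase (0.11 U/mL), with NBT (50 µM) as detector. Compounds in DMSO were tested up to 10 µM, with DMSO held at 0.1%. NBT reduction rate (dA560/dt) was read spectrophotometrically over 3 min from the linear part.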

HFL1 [6] = assay: Antifibrotic activity in HFL1 cells assessed as inhibition of cell viability at >1 uM after 48 hrs by sulforhodamine B assay relative to control; format: functional; settings: Homo sapiens, HFL1, 48 h; in short: as §1
[7] = Cytotoxicity against human NCI60 cells assessed as cell growth at 10^-5 M after 48 hrs by sulforhodamine B assay relative to control; format: functional; settings: NCI60, 48 h, read-out: Activity; in short: as §2
[8] = Cytotoxicity against human SF295 cells assessed as cell growth at 10^-5 M after 48 hrs by sulforhodamine B assay relative to control; format: functional; settings: SF-295, 48 h, read-out: Activity; in short: as §2
MDA-MB-435 = assay: Cytotoxicity against human MDA-MB-435 cells assessed as cell growth at 10^-5 M after 48 hrs by sulforhodamine B assay relative to control; format: functional; settings: MDA-MB-435, 48 h, read-out: Activity; in short: as §2
[9] = Cytotoxicity against human SNB75 cells assessed as cell growth at 10^-5 M after 48 hrs by sulforhodamine B assay relative to control; format: functional; settings: SNB-75, 48 h, read-out: Activity; in short: as §2

| SMILES | IC50 (HFL1 [1]) | growth at 10 µM [2] | growth at 10 µM (NCI-H522) | growth at 10 µM [3] | growth at 10 µM [4] | IC50 [5] | Emax ([5]; 0.05 h) | Emax (HFL1 [6]) | growth at 10 µM [7] | growth at 10 µM [8] | growth at 10 µM (MDA-MB-435) | growth at 10 µM [9] |
| --- | --- | --- | --- | --- | --- | --- | --- | --- | --- | --- | --- | --- |
| CN(C1=NC(=O)/C(=C2/C(=O)Nc3ccccc32)S1)c1ccc(O)cc1 | 1780 nM | 60.2% | 65.2% | 21.4% | 55.2% | 350 nM | 71.7% | 27.3% | 85.6% |  |  |  |
| COc1ccc(-c2nnc(NC3=NC(=O)/C(=C/c4ccc(N(C)C)cc4)S3)o2)cc1 | 150 nM |  |  |  |  |  |  | 52.4% | 92.8% | 69.8% | 47.8% | 60.4% |
